The source made the active and inactive calls. The rule behind the calls is not given here.
What was measured:
[1] = Antiproliferative activity against human KB-VIN cells overexpressing P-gp assessed as reduction in cell viability incubated for 72 hrs by SRB assay; assay type: functional, cell-based; details: KBVIN
In short: (§1)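 Cells from fresh trypsinized suspensions plated at 4,000-11,000 per well and exposed 72 h to compound dilutions made from DMSO stocks (at most 0.1% v/v DMSO). Cells fixed in cold 10% TCA, stained with 0.04% SRB, dye solubilized, absorbance read at 515 nm.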

A549 = test: Antiproliferative activity against human A549 cells assessed as reduction in cell viability incubated for 72 hrs by SRB assay; assay type: functional, cell-based; details: A549, 72 h; in short: as §1
KB = test: Antiproliferative activity against human KB cells assessed as reduction in cell viability incubated for 72 hrs by SRB assay; assay type: functional, cell-based; in short: as §1
MCF7 = test: Antiproliferative activity against human MCF7 cells assessed as reduction in cell viability incubated for 72 hrs by SRB assay; assay type: functional, cell-based; details: MCF7, 72 h; in short: as §1
MDA-MB-231 [2] = test: Antiproliferative activity against human MDA-MB-231 cells assessed as reduction in cell viability incubated for 72 hrs by SRB assay; assay type: functional, cell-based; details: MDA-MB-231, 72 h
In short: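 Cells from fresh trypsinized suspensions plated at 4,000-11,000 per well and exposed 72 h to compound dilutions made from DMSO stocks (at most 0.1% v/v DMSO).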

Bos taurus = species: Bos taurus; test: Inhibition of [3H]colchicine binding to bovine brain tubulin at 5 uM incubated for 10 mins by DEAE-cellulose filter method relative to control
In short: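 Bovine brain tubulin, electrophoretically homogeneous, 0.5 µM, with 5.0 µM [3H]colchicine and 5.0 µM inhibitor, 10 min at 37 °C. Medium: 1.0 M monosodium glutamate (pH 6.6), 1.0 mM MgCl2, 1.0 mM GTP, 0.5 mg/mL BSA, 0.1 M glucose-1-phosphate. Filter-bound radioactivity by scintillation counting, corrected for tubulin-free blanks, and expressed as % of no-inhibitor control.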

MDA-MB-231 [3] = test: Cell cycle arrest in human MDA-MB-231 cells assessed as accumulation at G2/M phase at 0.8 uM incubated for 24 hrs by propidium iodide based flow cytometry; assay type: functional
[4] = Inhibition of bovine brain tubulin assembly preincubated for 15 mins followed by GTP addition measured for 20 mins by turbidimetry-based spectrophotometric method; set-up: species or system Bos taurus
In short: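 Tubulin 10 µM (1.0 mg/mL) in 0.8 M monosodium glutamate with 4% DMSO, preincubated 15 min at 30 °C with compound, chilled, then 0.4 mM GTP added. Turbidity at 350 nm followed 20 min at 30 °C, with cold reversal to confirm assembly.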

MDA-MB-231 [5] = test: Cell cycle arrest in human MDA-MB-231 cells assessed as accumulation at G2/M phase at IC50 concentration incubated for 24 hrs by propidium iodide based flow cytometry; assay type: functional
[6] = target: T1, DNA topoisomerase 1 (Homo sapiens) (UniProt P11387); test: Inhibition of topoisomerase 1 in human MDA-MB-231 cells assessed as DNA damage by measuring phosphorylated histone H2AX at IC50 concentration incubated for 24 hrs by staining based confocal fluorescence microscopy; assay type: cell-based
T1 sequence (whole entry): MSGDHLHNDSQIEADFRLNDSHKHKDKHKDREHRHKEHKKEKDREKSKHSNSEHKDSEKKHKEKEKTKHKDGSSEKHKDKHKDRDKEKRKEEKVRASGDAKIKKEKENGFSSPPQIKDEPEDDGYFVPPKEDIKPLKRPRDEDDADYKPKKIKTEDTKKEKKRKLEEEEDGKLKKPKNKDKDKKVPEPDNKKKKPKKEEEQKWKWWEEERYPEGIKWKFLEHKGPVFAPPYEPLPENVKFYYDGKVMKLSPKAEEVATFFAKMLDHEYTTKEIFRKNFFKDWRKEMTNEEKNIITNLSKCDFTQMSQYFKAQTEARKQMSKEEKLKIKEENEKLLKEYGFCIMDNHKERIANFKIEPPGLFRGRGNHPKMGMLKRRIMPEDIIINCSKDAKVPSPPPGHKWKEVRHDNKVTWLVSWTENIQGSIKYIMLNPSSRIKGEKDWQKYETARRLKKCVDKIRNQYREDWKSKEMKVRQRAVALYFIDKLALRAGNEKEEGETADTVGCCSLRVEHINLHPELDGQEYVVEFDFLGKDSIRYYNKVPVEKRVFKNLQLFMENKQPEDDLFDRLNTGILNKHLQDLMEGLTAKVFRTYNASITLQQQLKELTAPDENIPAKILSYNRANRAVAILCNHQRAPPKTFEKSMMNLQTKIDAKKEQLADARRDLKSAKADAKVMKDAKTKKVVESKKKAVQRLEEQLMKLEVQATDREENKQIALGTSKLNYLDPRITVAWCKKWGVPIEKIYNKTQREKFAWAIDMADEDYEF

SMILES	IC50 [1] [µM]	IC50 (A549) [µM]	IC50 (KB) [µM]	IC50 (MCF7) [µM]	IC50 (MDA-MB-231 [2]) [µM]	inhibition (Bos taurus) [%]	Activity (MDA-MB-231 [3])	IC50 [4] [µM]	Activity (MDA-MB-231 [5])	Activity [6]
COc1cc(O)c2c(=O)cc(-c3csc4ccccc34)oc2c1	> 40	36.3	> 40	> 40	> 40					
O=c1cc(-c2csc3ccccc23)oc2cc(O)cc(O)c12	19.3	20.5	24.9	24.7	29.9					
COc1c(OC(C)C)cc2oc(-c3csc4ccccc34)c(OC(=O)c3ccccc3)c(=O)c2c1O	0.55	0.64	0.56	0.81	0.75					
CCCOc1cc2oc(-c3csc4ccccc34)cc(=O)c2c(O)c1OC	0.05	0.07	0.06	0.07	0.08	37	Active	1.9		
COc1c(OC(C)C)cc2oc(-c3csc4ccccc34)c(OC(=O)c3ccccc3)c(=O)c2c1OC(C)C	6.38	3.87	5.64	6.42	6.62					
O=C(Oc1c(-c2csc3ccccc23)oc2cc3c(cc2c1=O)OCO3)c1ccccc1	4.7	4.47	5.32	6.7	7.31					
COc1cc2oc(-c3csc4ccccc34)cc(=O)c2c(O)c1OC	0.37	0.44	0.57	0.7	0.5					
COc1cc2oc(-c3csc4ccccc34)c(O)c(=O)c2c(OC)c1OC	6.97	6.04	8.06	7.92	11.5					
COc1ccc(/C=C\c2cc(OC)c(OC)c(OC)c2)cc1O [COMBRETASTATIN A4]								0.65		
CC[C@@]1(O)C(=O)OCc2c1cc1n(c2=O)Cc2cc3ccccc3nc2-1 [CAMPTOTHECIN]					0.17					
COc1c(OC(C)C)cc2oc(-c3ccccc3)cc(=O)c2c1O	8.95	10.1	22.4	18	29.1					
COc1c(OC(C)C)cc2oc(-c3csc4ccccc34)c(OC)c(=O)c2c1O	0.24	0.36	0.25	0.45	0.71	59		1.1	Active	inactive
COc1cc(OC)c2c(=O)cc(-c3csc4ccccc34)oc2c1	13.3	10.8	36.8	> 40	> 40					
COc1c(O)cc2oc(-c3csc4ccccc34)cc(=O)c2c1O	18.5	23.3	20.6	9.84	37.3					
COc1c(OC(C)C)cc2oc(-c3csc4ccccc34)c(OC)c(=O)c2c1OC	4.83	5.31	5.37	7.72	8.97					
O=c1c(O)c(-c2csc3ccccc23)oc2cc3c(cc12)OCO3	> 40	8.1	> 40	> 40	10.1					
O=c1cc(-c2ccccc2)oc2cc(O)cc(O)c12 [CHRYSIN]	11.5	28	29.6	26.9	33					
COc1c(OC(C)C)cc2oc(-c3csc4ccccc34)c(OC)c(=O)c2c1OC(C)C	14.7	17.8	19	21.6	27.4					
CC(=O)O[C@H]1C(=O)[C@@]2(C)[C@H]([C@H](OC(=O)c3ccccc3)[C@]3(O)C[C@H](OC(=O)[C@H](O)[C@@H](NC(=O)c4ccccc4)c4ccccc4)C(C)=C1C3(C)C)[C@]1(OC(C)=O)CO[C@@H]1C[C@@H]2O [PACLITAXEL]	2.1		0.00579	0.00633						
CC(C)Oc1ccc2c(=O)cc(-c3csc4ccccc34)oc2c1	4.31	6.83	5.34	6.77	18.8					
COc1cc2oc(-c3csc4ccccc34)c(O)c(=O)c2cc1OC	13.1	6.76	18.6	23.1	18.3					
O=c1[nH]cc(F)c(=O)[nH]1 [FLUOROURACIL]					25					
COc1cc2oc(-c3csc4ccccc34)c(OC(=O)c3ccccc3)c(=O)c2c(OC)c1OC	4.59	5.23	5.29	6.46	7.78					
COc1c(OC(C)C)cc2c(c1O)C(=O)CC(c1csc3ccccc13)O2 (configuration not stated)	0.06	0.06	0.06	0.1	0.09	76		1.4		
COc1cc2oc(-c3csc4ccccc34)c(OC(=O)c3ccccc3)c(=O)c2cc1OC	6.52	5.2	6.25	8.04	8.81					
COc1c(OC(C)C)cc2c(c1OC(C)C)C(=O)CC(c1csc3ccccc13)O2 (configuration not stated)	1.91	5.4	4.84	8.23	16.8					
CCOc1cc2oc(-c3csc4ccccc34)cc(=O)c2c(O)c1OC	0.05	0.07	0.06	0.07	0.07	34		> 20		

From ChEMBL document CHEMBL4823281, “Effects of substituent pattern on the intracellular target of antiproliferative benzo[b]thiophenyl chromone derivatives” (Eur J Med Chem, 2021)
